Hits are enriched below; roughly 2.1% of the tested compounds scored in any of these assays.
PKA-R1A activ = PKA-R1A complex activation; activation, % at 11.4 µM; P00514+P68181; PKA-R1A dissociation, Cy5-IP20 fluorescence polarization; scaled: DMSO 0%, 113 µM cGMP 100%; 340,000 tested, 0.083% active;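 active means percent activation above the mean of all tested compounds plus 3 SD, cut at about 19% in these data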;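 further: higher means more PKAc released from R1A so a rise in polarization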
MsrA inh = inhibitors of bovine MsrA | inhibition, % at 15.5 µM | 360,000 tested, 0.75% active | purified bovine MsrA, absorbance read-out
VIM-2 inhibitor = inhibitors of Pseudomonas aeruginosa VIM-2 metallo-beta-lactamase | AID 1527 | inhibition, % at 5.6 µM | 290,000 tested, 0.89% active | purified VIM-2, nitrocefin hydrolysis, epi-absorbance fluorescence;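 active means inhibition above the mean of all tested compounds plus 3 SD, cutoff set per screening run, cut at about 7.5% in these data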;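 further: red hydrolysis product quenches plate fluorescence so inhibitors raise well fluorescence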
bovine MsrA act = activates bovine MsrA enzyme; 360,000 tested, 0.3% active; purified bovine MsrA, absorbance read-out; activation, % at 10.6 µM; in the data active means activation above about 7.5%
PKA-R2B act = activates the human PKA-R2B holoenzyme complex; P22694+P31323; PKA-R2B holoenzyme dissociation, Cy5-IP20 fluorescence polarization; R2B truncated from residue 108, S112A mutant; 0% DMSO only, 100% 113 µM cGMP; activation, % at 11.4 µM; 340,000 tested, 0.079% active;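 active means activation above a cutoff set at the mean over all compounds plus 3 SD, cut at about 18% in these data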;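 further: higher means more holoenzyme dissociation and a rise in polarization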
Target sequence (P31323 whole entry, looked up, other chains not shown, the tested form may be a part): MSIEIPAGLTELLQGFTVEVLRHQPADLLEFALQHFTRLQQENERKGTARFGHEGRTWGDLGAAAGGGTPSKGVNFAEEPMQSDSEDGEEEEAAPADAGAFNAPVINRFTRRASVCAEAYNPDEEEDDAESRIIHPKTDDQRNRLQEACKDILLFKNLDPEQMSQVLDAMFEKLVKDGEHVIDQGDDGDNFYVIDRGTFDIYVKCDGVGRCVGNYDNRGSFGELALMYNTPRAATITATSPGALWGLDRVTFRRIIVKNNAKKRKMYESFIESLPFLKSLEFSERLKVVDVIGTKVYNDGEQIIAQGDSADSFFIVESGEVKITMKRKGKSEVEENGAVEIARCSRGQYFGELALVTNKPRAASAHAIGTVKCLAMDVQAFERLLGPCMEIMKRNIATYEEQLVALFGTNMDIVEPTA
IMP-1 inh = inhibitors of Pseudomonas aeruginosa IMP-1 metallo-beta-lactamase; purified IMP-1, nitrocefin hydrolysis, epi-absorbance fluorescence; inhibition, % at 5.6 µM; 290,000 tested, 0.45% active;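 active means inhibition above the mean plus 3 SD of all compounds in the same screening run, cut at about 4.5% in these data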
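System: purified IMP-1 / Input: IMP-1 dispensed at 0.2 nM / Medium: 50 mM HEPES pH 7.1, 50 µM ZnSO4, 0.05% Brij 35 / Timing: 15 min enzyme–compound preincubation, then 25 min nitrocefin reaction, 25 °C / Technique: plate fluorescence quenching by hydrolysis product, ex 480/em 530 nm / Repeats: singlicate testing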
MsrA conf = confirmation of bovine MsrA inhibitors | shares compounds with MsrA inh | purified bovine MsrA, absorbance read-out | inhibition, % at 15.5 µM | 2,300 tested, 41% active | AID 651822;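 further: coupled to thioredoxin reductase with NADPH and selenocystamine and DMSO as substrate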
A number is an active result; – = inactive; · = not tested or not shown. Unless noted, no stated cut-off is given here; in the data, active means inhibition above about 4.5%; inactive means the rest.

SMILES	PKA-R1A activ	MsrA inh	VIM-2 inhibitor	bovine MsrA act	PKA-R2B act	IMP-1 inh	MsrA conf
Nc1c(C=C2C=CC(=O)C=C2)c(=O)nc2sc(CC(=O)N3CCCC3)nn12	–	4.7	–	–	–	–	–
O=C(N/N=C/c1ccc2c(c1)OCO2)c1ccc2c(c1)OCO2	–	4.7	–	–	–	–	–
CC(=O)COc1c(-c2ccco2)oc2ccccc2c1=O	–	4.8	–	–	–	–	–
c1ccc2c(c1)nc(N1CCOCC1)c1nnnn12	–	7.5	–	–	–	–	14
CC(C)(C)OC(=O)N1CCC2CCN(S(=O)(=O)c3ccccc3)CC21 (stereo unspecified)	·	–	·	·	·	·	·
COc1ccccc1/C=C/C=N/NC(=O)Cc1cccs1	–	5.0	–	–	–	–	–
COCc1cc(Sc2ccc(Cl)cc2)nc(-c2ccccc2)n1	–	–	–	–	–	–	·
COc1cc(OC)c(/C=N/NC(N)=S)cc1Br	–	5.3	–	–	–	–	–
O=C(N/N=C/c1ccc[nH]1)c1ccc(O)cc1	–	5.3	–	–	–	–	–
Cc1cc(Nc2cccc(Br)c2)cc(=O)n1-c1cccc(Br)c1	·	–	·	·	·	·	·
COCCn1c(/C=C/c2ccccc2)nc2ccccc21	–	5.1	–	–	–	–	–
COc1ccc(/C=C/C(=O)Nc2cc(C)on2)cc1	–	–	–	–	–	–	·
Cc1c(OCC(N)=O)ccc2c(-c3ccccc3)cc(=O)oc12	–	31.1	–	–	–	–	40.0
O=C(O)c1cccc2c1C(=O)c1cc([N+](=O)[O-])cc([N+](=O)[O-])c1-2	–	5.6	·	–	–	·	–
O=C(COc1ccccc1F)NCCc1ccc2c(c1)OCCO2	–	–	·	–	–	·	·
O=C1NC(Cc2ccccc2)c2nc3ccc(F)cc3c(=O)n2-c2cc(Cl)ccc21 (stereo unspecified)	·	–	·	·	·	·	·
Fc1cccc(Cc2c(C3CCCCC3)nc3c4ccccc4ccn23)c1	·	–	·	–	·	·	·
COc1cc(OC)c(OC)cc1/C=N/NC(=O)c1cnccn1	–	6.2	–	–	–	–	–
COC(=O)c1ccc(Nc2cc(C)nc3ccc(C)cc23)cc1	–	–	–	–	–	–	·
Cc1cccc(C)c1NC(=O)C(CCc1ccccc1)N1CCN(CCN(C)C)CC1 (stereo unspecified)	·	–	·	·	·	·	·
Cc1ccnc(N2C(=O)c3cccc4c([N+](=O)[O-])ccc(c34)C2=O)c1	–	12	–	–	–	–	8.6
COc1ccc(-c2cc3nc(C)c(CCC(=O)NCc4ccco4)c(C)n3n2)c(OC)c1	–	–	–	–	–	–	·
CCOC(=O)c1c(C)n(C)c2ccc(OCC(O)CN3CCCCCC3)cc12 (stereo unspecified)	–	–	–	–	–	–	·
C[C@H](CO)N1C[C@H](C)[C@@H](CN(C)S(=O)(=O)c2cccs2)Oc2ccc(NC(=O)c3ccncc3)cc2C1=O	–	–	·	–	–	·	·
Cc1nc(/N=C\c2ccc(N(C)C)cc2)sc1C	–	5.8	·	–	–	·	–
SMILES	PKA-R1A activ	MsrA inh	VIM-2 inhibitor	bovine MsrA act	PKA-R2B act	IMP-1 inh	MsrA conf
CN(C)c1ccc(C=Nc2cnn(C)c2C(N)=O)cc1	–	4.9	–	–	–	–	–
O=C(C1=C(O)C(=O)N(CCOCCO)C1c1cccc([N+](=O)[O-])c1)c1cccs1 (stereo unspecified)	–	5.0	–	–	–	–	–
COc1ccc(CNc2ncc(-c3ccccc3)n2C)cc1	–	–	–	–	–	–	·
O=C(NN1C(=O)C2C3C=CC(C3)C2C1=O)c1ccccc1 (stereo unspecified)	–	–	–	–	–	–	·
Cc1ccccc1C1=CC(=O)CC(C)(C)C1=O	·	–	·	·	·	·	·
COc1ccccc1/C=C/C=N/NC(=O)c1ccncc1	–	9.0	–	–	–	–	5.0
COc1cc(/C=N/NC(=O)c2ccc3c(c2)OCCO3)cc(Br)c1O	–	5.2	–	–	–	–	5.3
C(=N\Nc1ccccn1)/c1cccnc1	–	5.6	–	–	–	–	–
O=C(NCC1CCCCC1)c1cc(-c2cc(F)ccc2OCC2CCCO2)n[nH]1 (stereo unspecified)	·	–	·	–	·	·	·
CCOc1ccc(NS(=O)(=O)c2ccc3[nH]c(=O)c(=O)[nH]c3c2)cc1	·	–	–	–	·	–	·
C#CCOC(=O)CCCNc1ccc([N+](=O)[O-])cc1[N+](=O)[O-]	–	–	–	–	–	–	·
COCCCNC(=S)N/N=C/c1ccc2c(c1)OCO2	·	5.5	–	–	·	–	4.9
COc1cc(OC)c(OC)cc1/C=N/NC(=O)c1ccc(=O)n(C)c1	–	10.0	–	–	–	–	9.2
O=c1cc2[nH]c3ccccc3c(=O)n2nc1-c1ccccc1	–	4.9	–	–	–	–	–
Cc1ccc(/C=C2\SC(=S)N(c3c(C)n(C)n(-c4ccccc4)c3=O)C2=O)cc1	–	–	–	–	–	–	·
CN(C)c1ccc(C=Nc2ccc(N(C)C)cc2)cc1	–	7.2	–	–	–	–	4.8
COc1ccc(/C=C2\NC(=O)C(C=NCc3ccccc3)=C2O)cc1	–	–	–	–	–	–	·
Cc1ccc(N(C)S(=O)(=O)c2c[nH]c3ccc([N+](=O)[O-])cc23)cc1	–	5.8	–	–	–	–	–
Cc1ccc(S(=O)(=O)N(C)/N=C/c2ccc(N(C)C)cc2)cc1	–	6.1	–	–	–	–	–
C/C(=N\NC(=O)c1cccc(C)c1)c1ccc(N2CCOCC2)cc1	–	5.3	–	–	–	–	–
Cc1ccc(C(=O)N/N=C/c2ccc(N3CCOCC3)cc2)c(C)c1	–	5.5	–	–	–	–	–
Cc1cc(N/N=C/c2ccc(O)cc2O)nc(-n2nc(C)cc2C)n1	–	4.8	–	–	–	–	–
COCCCn1c(=N)c(C(N)=S)cc2c(=O)n3cccc(C)c3nc21	–	–	·	–	–	·	·
COCCN1Cc2cc(C(=O)OC)c3c(c2C1=O)c1cc(OC)ccc1n3S(=O)(=O)c1ccc(F)cc1	·	–	·	·	·	·	·
CCc1nc2ccc(C(=O)N(C)CCCN(C)C)cn2c1N(C)Cc1cc2ccccc2s1	·	–	·	–	·	·	·
SMILES	PKA-R1A activ	MsrA inh	VIM-2 inhibitor	bovine MsrA act	PKA-R2B act	IMP-1 inh	MsrA conf
O=C(N/N=C/c1cc([N+](=O)[O-])ccc1O)C1CC1	–	5.4	–	–	–	–	–
COc1ccc(C2=CC(=O)CC(C)(C)C2)cc1OC	–	4.8	·	–	–	·	–
[O-][N+]1=c2ccc(Nc3ccccc3)cc2=NC12CCCCC2	–	10.8	–	–	–	–	8.6
CCCCn1c(-c2csc(CCC)c2)n[nH]c1=S	–	–	–	–	–	–	·
Cc1ccc(/C=C(\C#N)C(=O)NCC2CCCO2)o1 (stereo unspecified)	–	5.2	–	–	–	–	4.6
CCCNC(=O)C1(C)CCCN(C(=O)c2cc(F)cc(F)c2)C1 (stereo unspecified)	·	–	·	–	·	·	·

Compound activity as filed in PubChem BioAssay.
